Activity calls are given as the source filed them.
How the values were obtained:
[1] = target: T1, G-protein coupled receptor 84 (Homo sapiens, UniProt Q9NQS5); experiment: Agonist activity at Gi coupled human GPR84 expressed in CHO cells assessed as inhibition of forskolin-induced cAMP accumulation at 10 uM after 15 mins in presence of [3H]-cAMP by radiometric assay relative to decanoic acid; type: functional, cell-based
Method in brief: (§1)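 Forskolin (10 µM) added with or without test compound for 15 min. Cells lysed in hot (90 °C) EDTA/Triton X-100 solution. cAMP measured radiometrically with bovine adrenal binding protein and [³H]cAMP, expressed as % of forskolin-alone response.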

[2] = target: T2, Free fatty acid receptor 4 (Homo sapiens) (UniProt Q5NUL3); experiment: Agonist activity at human FFAR4 expressed in CHO cells assessed as beta-arrestin recruitment at 10 uM after 90 mins by beta-galactosidase complementation assay; type: cell-based
T2 sequence (whole entry): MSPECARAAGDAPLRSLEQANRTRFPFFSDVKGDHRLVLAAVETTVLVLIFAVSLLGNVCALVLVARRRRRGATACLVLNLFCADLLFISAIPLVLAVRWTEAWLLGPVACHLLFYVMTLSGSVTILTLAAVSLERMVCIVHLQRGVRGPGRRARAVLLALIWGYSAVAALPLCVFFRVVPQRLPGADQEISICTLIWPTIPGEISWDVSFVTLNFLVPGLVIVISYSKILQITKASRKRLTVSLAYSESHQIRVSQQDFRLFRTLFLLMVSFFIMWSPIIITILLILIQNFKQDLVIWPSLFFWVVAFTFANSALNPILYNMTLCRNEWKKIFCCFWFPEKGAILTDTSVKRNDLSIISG
Method in brief: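 Human FFAR4 in CHO β-galactosidase complementation cells, 30,000 per well, serum-free F12 ~4 h before assay; final DMSO 1 %, compounds 10 µM. Agonist mode: 90 min with agonist, then detection 60 min rt dark; luminescence. 3–4 experiments in duplicate.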

[3] = target: T1, G-protein coupled receptor 84; experiment: Agonist activity at human GPR84 expressed in CHO cells assessed as beta-arrestin recruitment at 10 uM after 90 mins by beta-galactosidase complementation assay relative to embelin; type: cell-based
Method in brief: (§2)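 CHO cells co-expressing human GPR84–β-galactosidase fragment and β-arrestin–complementary fragment, 20,000 per well. Compounds in DMSO (final ≤1 %) added for 90 min, then detection reagent for 60 min at rt; luminescence read. Three to five independent experiments in duplicate.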

[4] = target: T1, G-protein coupled receptor 84; experiment: Antagonist activity at Gi coupled human GPR84 expressed in CHO cells assessed as inhibition of decanoic acid-induced receptor activation at 10 uM; type: cell-based
[5] = target: T1, G-protein coupled receptor 84; experiment: Agonist activity at Gi coupled human GPR84 expressed in CHO cells assessed as inhibition of forskolin-induced cAMP accumulation after 15 mins in presence of [3H]-cAMP by radiometric assay; type: functional, cell-based; method in brief: as §1
[6] = target: T3, Free fatty acid receptor 1 (Homo sapiens, UniProt O14842); experiment: Agonist activity at Gq protein coupled human FFAR1 expressed in human 1321N1 cells assessed as induction of intracellular calcium level at 10 uM measured at 1.2 secs time interval by Fluo-4-AM dye based fluorescence assay; type: functional, cell-based
Method in brief: (§3)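 1321N1 astrocytoma cells retrovirally expressing human FFAR1, 50,000 per well, loaded 60 min at rt in dark with 3 µM Fluo-4-AM and 0.06 % Pluronic F-127 in HBSS. Compounds at 10 µM final; antagonist mode uses 30 min preincubation before TUG-424 (final 1 µM). Fluorescence at 520 nm (excitation 485 nm), 90 reads at 1.2 s intervals. Normalized to TUG-424 at 10 µM (agonist) or 1 µM (antagonist).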

[7] = target: T1, G-protein coupled receptor 84; experiment: Agonist activity at human GPR84 expressed in CHO cells assessed as beta-arrestin recruitment after 90 mins by beta-galactosidase complementation assay; type: cell-based; method in brief: as §2
[8] = target: T2, Free fatty acid receptor 4 (Homo sapiens); experiment: Antagonist activity at human FFAR4 expressed in CHO cells assessed as inhibition of TUG-89-induced beta-arrestin recruitment at 10 uM preincubated for 30 mins followed by TUG-89 addition measured after 90 mins by beta-galactosidase complementation assay; type: cell-based
[9] = target: T3, Free fatty acid receptor 1; experiment: Antagonist activity at Gq protein coupled human FFAR1 expressed in human 1321N1 cells assessed as inhibition of TUG-424-induced intracellular calcium level preincubated for 30 mins followed by TUG-424 addition measured at 1.2 secs time interval by Fluo-4-AM dye based fluorescence assay; type: functional, cell-based; method in brief: as §3
[10] = target: T1, G-protein coupled receptor 84; experiment: Agonist activity at Gi coupled human GPR84 expressed in CHO cells assessed as inhibition of forskolin-induced cAMP accumulation up to 100 uM preincubated for 5 mins followed by forskolin addition measured after 15 mins in presence of [3H]-cAMP by radiometric assay; type: functional, cell-based
Method in brief: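 Concentration-response in CHO-hGPR84 cells. Compound preincubated 5 min, then forskolin 10 µM added for a further 15 min. Maximal forskolin-induced cAMP without agonist set as 100 %. […] Mean ± SEM of 3 independent experiments in duplicate.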

T1 sequence (Q9NQS5 whole entry): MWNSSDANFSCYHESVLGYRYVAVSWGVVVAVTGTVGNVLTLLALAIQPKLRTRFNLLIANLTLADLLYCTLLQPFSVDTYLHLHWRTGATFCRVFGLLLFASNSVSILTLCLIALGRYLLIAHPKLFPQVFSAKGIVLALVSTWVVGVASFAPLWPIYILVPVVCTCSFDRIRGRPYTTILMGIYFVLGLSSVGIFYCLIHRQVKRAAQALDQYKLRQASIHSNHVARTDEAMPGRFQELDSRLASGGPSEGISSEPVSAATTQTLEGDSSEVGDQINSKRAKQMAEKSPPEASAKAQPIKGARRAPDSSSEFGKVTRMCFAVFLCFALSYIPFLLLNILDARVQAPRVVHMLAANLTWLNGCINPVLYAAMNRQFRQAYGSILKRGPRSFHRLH
T3 sequence (O14842 whole entry): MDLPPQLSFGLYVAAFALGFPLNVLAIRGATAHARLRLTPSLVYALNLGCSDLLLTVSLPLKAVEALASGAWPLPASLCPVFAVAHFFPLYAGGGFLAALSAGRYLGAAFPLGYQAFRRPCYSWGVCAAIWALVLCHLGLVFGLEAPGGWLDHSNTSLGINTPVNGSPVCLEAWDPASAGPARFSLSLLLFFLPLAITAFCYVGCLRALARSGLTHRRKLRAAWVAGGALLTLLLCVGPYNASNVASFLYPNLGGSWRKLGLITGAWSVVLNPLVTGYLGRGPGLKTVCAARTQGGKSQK

SMILES	Emax [1]	Activity [2]	Emax [3]	inhibition [4]	EC50 [5]	Activity [6]	EC50 [7]	inhibition [8]	EC50 [9]	inhibition [10]
COc1ccc2[nH]cc(C=C3C(=O)Nc4ccc(F)cc43)c2c1	7%	inactive	-31%	inactive	> 10 µM	inactive	> 10 µM	inactive		
c1ccc2c(C(c3c[nH]c4ccccc34)c3c[nH]c4ccccc34)c[nH]c2c1	-10%	inactive	10%	inactive	> 10 µM	inactive	> 10 µM	inactive		
Cc1ccc(C(c2c[nH]c3ccccc23)c2c[nH]c3ccccc23)cc1	2%	inactive	10%	inactive	> 10 µM	inactive	> 10 µM	inactive		
COc1ccc2[nH]cc(Cc3c[nH]c4ccc(OC)cc34)c2c1	119%	inactive	103%		0.365 to 0.369 µM	inactive	1.2 µM	inactive		
CCCC(c1c[nH]c2ccccc12)c1c[nH]c2ccccc12	-24%	inactive	199%	inactive	> 10 µM	inactive	6.07 µM	inactive	8.81 µM	
Cn1cc(Cc2cn(C)c3ccccc23)c2ccccc21	-37%	inactive	-3%	inactive	> 10 µM	inactive	> 10 µM	inactive		
Fc1ccc2c(Cc3c[nH]c4cc(F)ccc34)c[nH]c2c1	89%	inactive	48%		0.625 µM	inactive	7.53 µM	inactive		
OCc1c[nH]c2ccccc12										inactive
Oc1ccc(C(c2c[nH]c3ccccc23)c2c[nH]c3ccccc23)cc1	7%	inactive	-5%	inactive	> 10 µM	inactive	> 10 µM	inactive		
Cc1cccc2[nH]cc(Cc3c[nH]c4cccc(C)c34)c12	112%	inactive	24%		0.987 µM	inactive	> 10 µM	inactive		
O=C(O)c1ccc2[nH]cc(Cc3c[nH]c4ccc(C(=O)O)cc34)c2c1	28%	inactive	-5%	inactive	≥ 10 µM	inactive	> 10 µM	inactive		
Cc1[nH]c2ccccc2c1Cc1c(C)[nH]c2ccccc12	42%	inactive	23%	inactive	≥ 10 µM	inactive	> 10 µM	inactive		
O=C1Nc2ccccc2/C1=C/c1c[nH]c2ccccc12	-17%	inactive	-22%	inactive	> 10 µM	inactive	> 10 µM	inactive		
Cc1ccc2[nH]cc(Cc3c[nH]c4ccc(C)cc34)c2c1	45%	inactive	49%		≥ 10 µM	inactive	≥ 10 µM	inactive		
c1ccc2c(c1)[nH]c1cc3c(cc12)[nH]c1ccccc13										inactive
Fc1ccc2[nH]cc(Cc3c[nH]c4ccc(F)c(F)c34)c2c1F	123%	inactive	-2%		0.377 µM	inactive	> 10 µM	inactive		
Clc1ccc2c(Cc3c[nH]c4cc(Cl)ccc34)c[nH]c2c1	4%	inactive	118%	inactive	> 10 µM	inactive	5.34 µM	inactive		
c1cc2c(c(C(c3c[nH]c4ccccc34)c3c[nH]c4ccccc34)c1)OCO2	0%	inactive	7%	inactive	> 10 µM	inactive	> 10 µM	inactive		
COc1ccc2[nH]cc(Cc3c[nH]c4ccccc34)c2c1	97%	inactive	110%		1.89 µM	inactive	6.47 µM	inactive		
Cn1cc(Cc2c[nH]c3ccccc23)c2ccccc21	43%	inactive	8%	inactive	≥ 10 µM	inactive	> 10 µM	inactive		
CC(c1c[nH]c2ccccc12)c1c[nH]c2ccccc12 [VIBRINDOLE A]	-5%	inactive	3%	inactive	> 10 µM	inactive	> 10 µM	inactive		
Fc1cccc2[nH]cc(Cc3c[nH]c4cccc(F)c34)c12	110%	inactive	108%		0.328 µM	inactive	1.23 µM	inactive	6.49 µM	
O=C1Nc2ccccc2C1=Cc1ccc2[nH]ccc2c1	-16%	inactive	-7%	inactive	> 10 µM	inactive	> 10 µM	inactive		
c1cnc2[nH]cc(Cc3c[nH]c4ncccc34)c2c1	-12%	inactive	115%	inactive	> 10 µM	inactive	2.27 µM	inactive		
CC(c1c[nH]c2cccc(F)c12)c1c[nH]c2cccc(F)c12	5%	inactive	34%	inactive	> 10 µM	inactive	> 10 µM	inactive		
CCCCC(c1c[nH]c2ccccc12)c1c[nH]c2ccccc12	-4%	inactive	-3%	inactive	> 10 µM	inactive	> 10 µM	inactive		
O=C(c1c[nH]c2ccccc12)c1c[nH]c2ccccc12	104%	inactive	161%		0.553 µM	inactive	19 µM	inactive		

From ChEMBL document CHEMBL4014307, “Diindolylmethane Derivatives: Potent Agonists of the Immunostimulatory Orphan G Protein-Coupled Receptor GPR84” (J Med Chem, 2017)
